Assay [1] deals with T1, Glucagon-like peptide 1 receptor (Homo sapiens, UniProt P43220). Description: Agonist activity at human GLP1R expressed in CHO cells assessed as stimulation of intracellular [3H]cAMP accumulation after 30 mins by scintillation proximity assay. The assay is classed as functional, cell-based. The method, boiled down:
(§1)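 CHO cells stably expressing human or mouse GLP-1R, grown in F-12 with 10% FBS plus Geneticin (0.4 mg/mL human, 1 mg/mL mouse), plated 2×10^4/well overnight. Half-log dilutions made in DMSO, then in DPBS with 0.1 mM IBMX and 0.05% BSA (final 1% DMSO). Cells exposed 30 min. cAMP read by SPA and converted to pmol via standard curve. Duplicates, at least three separate runs.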
(cAMP levels reflect the balance of adenylyl cyclase and phosphodiesterase activity.)

Assay [2] addresses T1, Glucagon-like peptide 1 receptor. Description: Displacement of [125I]GLP1 from human GLP1R expressed in CHO cells. The assay is classed as cell-based.
The target is the same in assay [3]. Description: Agonist activity at human GLP1R expressed in CHO cells assessed as stimulation of intracellular [3H]cAMP accumulation at 1 to 100 nM after 30 mins by scintillation proximity assay in presence of GLP1R antagonist truncated exendin-4(9-39). The assay is classed as functional, cell-based. The gist of the method: as §1

Activity calls are given as the source filed them. No cut-off for these calls is given here. Square brackets hold non-standard residues; d marks the D form. Peptide text beside a SMILES is read from it. Bip(2'-Et-4'-OMe) = CCc1cc(OC)ccc1-c1ccc(C[C@H](N)C(=O)O)cc1; Bip(2'-Me) = Cc1ccccc1-c1ccc(C[C@H](N)C(=O)O)cc1; αMeF = C[C@](N)(Cc1ccccc1)C(=O)O; Aib = CC(C)(N)C(=O)O

T1 sequence (P43220 whole entry): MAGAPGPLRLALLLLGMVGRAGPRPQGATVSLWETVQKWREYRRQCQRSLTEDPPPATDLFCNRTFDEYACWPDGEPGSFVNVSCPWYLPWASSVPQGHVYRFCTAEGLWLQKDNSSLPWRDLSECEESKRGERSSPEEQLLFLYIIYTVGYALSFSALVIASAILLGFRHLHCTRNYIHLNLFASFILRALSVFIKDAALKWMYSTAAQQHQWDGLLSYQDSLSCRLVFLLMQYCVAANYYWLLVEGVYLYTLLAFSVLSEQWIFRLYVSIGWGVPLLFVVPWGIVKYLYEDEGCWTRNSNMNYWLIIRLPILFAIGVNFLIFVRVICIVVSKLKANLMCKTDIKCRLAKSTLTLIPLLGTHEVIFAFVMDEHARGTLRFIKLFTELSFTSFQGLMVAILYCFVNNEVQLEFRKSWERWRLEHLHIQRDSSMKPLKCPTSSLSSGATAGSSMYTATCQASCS

`C[C@H](NC(=O)[C@@H](N)Cc1cnc[nH]1)C(=O)N[C@@H](CCC(=O)O)C(=O)NCC(=O)N[C@H](C(=O)N[C@@H](Cc1ccccc1)C(=O)N[C@H](C(=O)N[C@@H](CO)C(=O)N[C@@H](CC(=O)O)C(=O)N[C@@H](Cc1ccc(-c2ccccc2)cc1)C(=O)N[C@@H](Cc1ccc(-c2ccccc2)cc1)C(=O)O)[C@@H](C)O)[C@@H](C)O`: the EC50 in assay [1] was > 10000 nM.

`Cc1ccccc1-c1ccc(C[C@H](NC(=O)[C@H](Cc2ccc(-c3ccccc3)cc2)NC(=O)[C@H](CC(=O)O)NC(=O)[C@H](CO)NC(=O)[C@@H](NC(=O)[C@H](Cc2ccccc2)NC(=O)[C@@H](NC(=O)CNC(=O)[C@H](CCC(=O)O)NC(=O)[C@H](C)NC(=O)[C@@H](N)Cc2cnc[nH]2)[C@@H](C)O)[C@@H](C)O)C(N)=O)cc1`: the EC50 in assay [1] worked out at 480 nM.

With `Cc1ccccc1-c1ccc(C[C@H](NC(=O)[C@H](Cc2ccc(-c3ccccc3C)cc2)NC(=O)[C@H](CC(=O)O)NC(=O)[C@H](CO)NC(=O)[C@@H](NC(=O)[C@H](Cc2ccccc2)NC(=O)[C@@H](NC(=O)CNC(=O)[C@H](CCC(=O)O)NC(=O)[C@H](C)NC(=O)[C@@H](N)Cc2cnc[nH]2)[C@@H](C)O)[C@@H](C)O)C(N)=O)cc1`, in assay [1], the EC50 is 148 nM.

For the compound `CCc1cc(OC)ccc1-c1ccc(C[C@H](NC(=O)[C@H](CC(=O)O)NC(=O)[C@H](CO)NC(=O)[C@@H](NC(=O)[C@H](Cc2ccccc2)NC(=O)[C@@H](NC(=O)CNC(=O)[C@H](CCC(=O)O)NC(=O)[C@H](C)NC(=O)[C@@H](N)Cc2cnc[nH]2)[C@@H](C)O)[C@@H](C)O)C(=O)N[C@@H](Cc2ccc(-c3ccccc3C)cc2)C(N)=O)cc1`, the EC50 in assay [1] amounted to 7 nM.

Take `Cc1ccc(-c2ccc(C[C@H](NC(=O)[C@H](Cc3ccc(-c4ccccc4)cc3)NC(=O)[C@H](CC(=O)O)NC(=O)[C@H](CO)NC(=O)[C@@H](NC(=O)[C@H](Cc3ccccc3)NC(=O)[C@@H](NC(=O)CNC(=O)[C@H](CCC(=O)O)NC(=O)[C@H](C)NC(=O)[C@@H](N)Cc3cnc[nH]3)[C@@H](C)O)[C@@H](C)O)C(N)=O)cc2)cc1`: the EC50 in assay [1] is 270 nM.

As for `Cc1cccc(-c2ccc(C[C@H](NC(=O)[C@H](Cc3ccc(-c4ccccc4)cc3)NC(=O)[C@H](CC(=O)O)NC(=O)[C@H](CO)NC(=O)[C@@H](NC(=O)[C@H](Cc3ccccc3)NC(=O)[C@@H](NC(=O)CNC(=O)[C@H](CCC(=O)O)NC(=O)[C@H](C)NC(=O)[C@@H](N)Cc3cnc[nH]3)[C@@H](C)O)[C@@H](C)O)C(N)=O)cc2)c1`, the EC50 in assay [1] was 215 nM.

As to `C[C@H](NC(=O)[C@@H](N)Cc1cnc[nH]1)C(=O)N[C@@H](CCC(=O)O)C(=O)NCC(=O)N[C@H](C(=O)N[C@@H](Cc1ccccc1)C(=O)N[C@H](C(=O)N[C@@H](CO)C(=O)N[C@@H](CC(=O)O)C(=O)N[C@@H](Cc1ccc(-c2ccccc2)cc1)C(=O)N[C@@H](Cc1ccc(-c2ccccc2)cc1)C(=O)N[C@@H](Cc1ccc(-c2ccccc2)cc1)C(N)=O)[C@@H](C)O)[C@@H](C)O`, in assay [1], the EC50 turned out to be 787 nM.

Consider `COc1ccc(-c2ccc(C[C@H](NC(=O)[C@H](Cc3ccc(-c4ccccc4)cc3)NC(=O)[C@H](CC(=O)O)NC(=O)[C@H](CO)NC(=O)[C@@H](NC(=O)[C@H](Cc3ccccc3)NC(=O)[C@@H](NC(=O)CNC(=O)[C@H](CCC(=O)O)NC(=O)[C@H](C)NC(=O)[C@@H](N)Cc3cnc[nH]3)[C@@H](C)O)[C@@H](C)O)C(N)=O)cc2)cc1`, for which the EC50 in assay [1] was 390 nM.

As for `C[C@H](NC(=O)[C@@H](N)Cc1cnc[nH]1)C(=O)N[C@@H](CCC(=O)O)C(=O)NCC(=O)N[C@H](C(=O)N[C@@H](Cc1ccccc1)C(=O)N[C@H](C(=O)N[C@@H](CO)C(=O)N[C@@H](CC(=O)O)C(=O)N[C@@H](Cc1ccc(-c2ccccc2)cc1)C(=O)N[C@@H](Cc1ccc(-c2ccc(F)cc2)cc1)C(N)=O)[C@@H](C)O)[C@@H](C)O`, the concentration for a half-maximal effect (EC50) in assay [1] worked out at 430 nM.

As for `Cc1ccc(-c2ccc(C[C@H](NC(=O)[C@H](Cc3ccc(-c4ccccc4C)cc3)NC(=O)[C@H](CC(=O)O)NC(=O)[C@H](CO)NC(=O)[C@@H](NC(=O)[C@H](Cc3ccccc3)NC(=O)[C@@H](NC(=O)CNC(=O)[C@H](CCC(=O)O)NC(=O)[C@H](C)NC(=O)[C@@H](N)Cc3cnc[nH]3)[C@@H](C)O)[C@@H](C)O)C(N)=O)cc2)cc1`, the EC50 in assay [1] was found to be 95 nM.

As for `CCc1ccccc1-c1ccc(C[C@H](NC(=O)[C@H](CC(=O)O)NC(=O)[C@H](CO)NC(=O)[C@@H](NC(=O)[C@H](Cc2ccccc2)NC(=O)[C@@H](NC(=O)CNC(=O)[C@H](CCC(=O)O)NC(=O)[C@H](C)NC(=O)[C@@H](N)Cc2cnc[nH]2)[C@@H](C)O)[C@@H](C)O)C(=O)N[C@@H](Cc2ccc(-c3ccccc3)cc2)C(N)=O)cc1`, the EC50 in assay [1] is 27 nM.

For `Cc1cccc(-c2ccc(C[C@H](NC(=O)[C@H](Cc3ccc(-c4ccccc4C)cc3)NC(=O)[C@H](CC(=O)O)NC(=O)[C@H](CO)NC(=O)[C@@H](NC(=O)[C@H](Cc3ccccc3)NC(=O)[C@@H](NC(=O)CNC(=O)[C@H](CCC(=O)O)NC(=O)[C@H](C)NC(=O)[C@@H](N)Cc3cnc[nH]3)[C@@H](C)O)[C@@H](C)O)C(N)=O)cc2)c1`, in assay [1], the EC50 came out at 87 nM.

Take `CCc1ccccc1-c1ccc(C[C@H](NC(=O)[C@H](CC(=O)O)NC(=O)[C@H](CO)NC(=O)[C@@H](NC(=O)[C@H](Cc2ccccc2)NC(=O)[C@@H](NC(=O)CNC(=O)[C@H](CCC(=O)O)NC(=O)[C@H](C)NC(=O)[C@@H](N)Cc2cnc[nH]2)[C@@H](C)O)[C@@H](C)O)C(=O)N[C@@H](Cc2ccc(-c3ccccc3C)cc2)C(N)=O)cc1`: the EC50 in assay [1] worked out at 22 nM.

Consider `CCCc1ccccc1-c1ccc(C[C@H](NC(=O)[C@H](CC(=O)O)NC(=O)[C@H](CO)NC(=O)[C@@H](NC(=O)[C@H](Cc2ccccc2)NC(=O)[C@@H](NC(=O)CNC(=O)[C@H](CCC(=O)O)NC(=O)[C@H](C)NC(=O)[C@@H](N)Cc2cnc[nH]2)[C@@H](C)O)[C@@H](C)O)C(=O)N[C@@H](Cc2ccc(-c3ccccc3C)cc2)C(N)=O)cc1`, for which, in assay [1], the EC50 came to 93 nM.

In the case of `COc1ccc(-c2ccc(C[C@H](NC(=O)[C@H](CC(=O)O)NC(=O)[C@H](CO)NC(=O)[C@@H](NC(=O)[C@H](Cc3ccccc3)NC(=O)[C@@H](NC(=O)CNC(=O)[C@H](CCC(=O)O)NC(=O)[C@H](C)NC(=O)[C@@H](N)Cc3cnc[nH]3)[C@@H](C)O)[C@@H](C)O)C(=O)N[C@@H](Cc3ccc(-c4ccccc4C)cc3)C(N)=O)cc2)c(C)c1`, the EC50 in assay [1] was found to be 35 nM.

For the compound `COc1cccc(-c2ccc(C[C@H](NC(=O)[C@H](CC(=O)O)NC(=O)[C@H](CO)NC(=O)[C@@H](NC(=O)[C@H](Cc3ccccc3)NC(=O)[C@@H](NC(=O)CNC(=O)[C@H](CCC(=O)O)NC(=O)[C@H](C)NC(=O)[C@@H](N)Cc3cnc[nH]3)[C@@H](C)O)[C@@H](C)O)C(=O)N[C@@H](Cc3ccc(-c4ccccc4C)cc3)C(N)=O)cc2)c1`, the half-maximal effective concentration (EC50) in assay [1] worked out at 965 nM.

`C[C@H](NC(=O)[C@@H](N)Cc1cnc[nH]1)C(=O)N[C@@H](CCC(=O)O)C(=O)NCC(=O)N[C@H](C(=O)N[C@@H](Cc1ccccc1)C(=O)N[C@H](C(=O)N[C@@H](CO)C(=O)N[C@@H](CC(=O)O)C(=O)N[C@@H](Cc1ccc(-c2ccccc2)cc1)C(=O)N[C@@H](Cc1ccc(-c2ccccc2)cc1)C(N)=O)[C@@H](C)O)[C@@H](C)O`: in assay [2], the outcome was Active. For the same compound, in assay [1], the EC50 came out at 545 nM. Besides, the outcome in assay [3] was inactive.

For `C[C@H](NC(=O)[C@@H](N)Cc1cnc[nH]1)C(=O)N[C@@H](CCC(=O)O)C(=O)NCC(=O)N[C@H](C(=O)N[C@@H](Cc1ccccc1)C(=O)N[C@H](C(=O)N[C@@H](CO)C(=O)N[C@@H](CC(=O)O)C(=O)N[C@@H](Cc1ccc(-c2ccccc2)cc1)C(N)=O)[C@@H](C)O)[C@@H](C)O`, the EC50 in assay [1] was > 10000 nM.

Regarding `CCc1cc(OC)ccc1-c1ccc(C[C@H](NC(=O)[C@H](CC(=O)O)NC(=O)[C@H](CO)NC(=O)[C@@H](NC(=O)[C@](C)(Cc2ccccc2)NC(=O)[C@@H](NC(=O)CNC(=O)[C@H](CCC(=O)O)NC(=O)[C@H](C)NC(=O)[C@@H](N)Cc2cnc[nH]2)[C@@H](C)O)[C@@H](C)O)C(=O)N[C@@H](Cc2ccc(-c3ccccc3C)cc2)C(N)=O)cc1` (H-HAEGT[αMeF]TSD[Bip(2'-Et-4'-OMe)][Bip(2'-Me)]-NH2), in assay [1], the EC50 was 2.4 nM.

For `CCc1cc(OC)ccc1-c1ccc(C[C@H](NC(=O)[C@H](CC(=O)O)NC(=O)[C@H](CO)NC(=O)[C@@H](NC(=O)[C@](C)(Cc2ccccc2)NC(=O)[C@@H](NC(=O)CNC(=O)[C@H](CCC(=O)O)NC(=O)C(C)(C)NC(=O)[C@@H](N)Cc2cnc[nH]2)[C@@H](C)O)[C@@H](C)O)C(=O)N[C@@H](Cc2ccc(-c3ccccc3C)cc2)C(N)=O)cc1` (H-H[Aib]EGT[αMeF]TSD[Bip(2'-Et-4'-OMe)][Bip(2'-Me)]-NH2), in assay [1], the EC50 was determined as 0.28 nM.

By EC50 is commonly meant the midpoint of the concentration-response curve.

The record behind these values is ChEMBL document CHEMBL1156009, “Eleven amino acid glucagon-like peptide-1 receptor agonists with antidiabetic activity” (J Med Chem, 2009).
